Source: PubChem (Broad Institute)
E-sel inducer: E-selectin induction in HUVECs, primary screen, imaging, HUVEC, immunofluorescence imaging, single point; P16581; normalized: neutral wells 0, TNF-alpha wells 100; activation, % at 7.58 µM; 0.37% of 260,000 active;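 active = mean E-selectin-positive cell signal at least 10% of the positive control, reached in at least 60% of replicates, without over 20% cell loss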
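Test system – human umbilical vein endothelial cells (HUVEC), E-selectin induction · Input – 3,000 HUVEC seeded per well · Buffer or medium – EGM-2, gelatin · Compound dosing – single-point compound dose · Detection – immunofluorescence imaging · Measure – percent E-selectin-positive cells · Controls – TNF-alpha high, DMSO low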
RAD54 inh: inhibitors of human RAD54 branch migration, primary screen, biochemical, fluorescence, single point | DNA repair and recombination protein RAD54-like (Homo sapiens), Q92698 | RAD54 Holliday junction branch migration, FAM/BHQ fluorescence | inhibition, % at 10.4 µM | 0.14% of 360,000 active;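 active = mean normalized replicate activity at least 40 and at least half of replicates scoring 40 or more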;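 note: inhibitors cause a drop in the FAM fluorescence signal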
Ecoli rRNA inh: reduced GFP signal of wild-type E. coli, primary screen, bacterial rRNA inhibitor project, GFP/RFP fluorescence, OD600, single point; GFP signal change (wild-type ribosome), % (concentration not given with the values); 1.6% of 350,000 active; E. coli WT GFP vs humanized-ribosome RFP mutants, 24 h; hits give low values; DMSO median 0, no signal -100;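 active = significant combined selectivity score with lowered wild-type GFP, culture density cut under 30%, mutant RFP and density less affected; inactive = any of these conditions unmet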
XiGFP reactiv: activators of inactive X chromosome reactivation, primary screen, imaging, XiGFP fibroblasts, GFP high-content imaging, set 2. XiGFP mouse fibroblasts, % GFP-positive cells imaging, 3 d; cells co-treated with 5-aza-dC sensitizer; scaled so ellipticine positive control = 100%. activation, % at 7.58 µM. 0.055% of 360,000 active;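 active = mean normalized replicate activation at least 10% and every replicate at or above 10%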
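material = 68-5-11 XiGFP fibroblast line | medium = DMEM plus 5-aza-dC sensitizer | schedule = 3 days compound exposure | benchmarks = positive control ellipticine, 6 µM final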
PglD DTNB: C. jejuni PglD acetyltransferase inhibitors, primary screen, biochemical, DTNB colorimetric, single point | UDP-N-acetylbacillosamine N-acetyltransferase PglD (Campylobacter jejuni) | purified PglD enzyme, DTNB colorimetric CoA detection | inhibition, % at 12.5 µM | 0.098% of 360,000 active; in the data active = inhibition above about 16%, passing the limit was not always enough
RAD52 anneal inh: RAD52 DNA annealing inhibitors, primary screen, biochemical, FRET, single point, set 2; DNA repair protein RAD52 homolog (Homo sapiens), P43351; recombinant RAD52 DNA annealing, FRET fluorescence; inhibition, % at 18.7 µM; 0.46% of 360,000 active; AID 651710, 2012;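 active = every replicate showing at least 50% inhibition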
Target sequence (P43351 whole entry, looked up): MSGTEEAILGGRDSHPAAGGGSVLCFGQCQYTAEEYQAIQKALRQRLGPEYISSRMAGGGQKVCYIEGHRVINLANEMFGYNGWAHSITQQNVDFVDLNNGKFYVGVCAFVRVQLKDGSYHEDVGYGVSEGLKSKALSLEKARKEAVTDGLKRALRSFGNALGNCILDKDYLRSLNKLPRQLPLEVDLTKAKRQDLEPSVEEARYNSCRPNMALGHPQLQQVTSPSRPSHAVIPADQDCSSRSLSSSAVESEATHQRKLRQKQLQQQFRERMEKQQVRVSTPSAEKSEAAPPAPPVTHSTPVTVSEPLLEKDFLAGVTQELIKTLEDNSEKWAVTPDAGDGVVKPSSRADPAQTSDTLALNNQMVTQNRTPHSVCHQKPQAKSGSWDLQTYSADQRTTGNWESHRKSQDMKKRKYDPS
Of the large screens only hits and unclear results are named; the others gave an inactive call; ! = not confirmed by another sample. Hits are enriched below; roughly 2% of the tested compounds scored in any of these assays.

CO[C@@H]1CN(C)C(=O)c2cc(NC(=O)Nc3ccc(Cl)cc3)ccc2OC[C@H](C)N(C)C[C@@H]1C	none
O=C(C[C@@H]1C=C[C@@H](NC(=O)Nc2ccccc2F)[C@@H](CO)O1)NCc1ccc(-c2ccccc2)cc1	none
COc1ccc(NC(=O)N2CCCCN3[C@@H](CO)[C@H](c4ccc(C#Cc5ccccc5)cc4)[C@@H]3C2)cc1	RAD52 anneal inh 69 (no result: E-sel inducer, Ecoli rRNA inh, XiGFP reactiv)
Cc1cc(N2CCCCC2)ccc1[N+](=O)[O-]	Ecoli rRNA inh -43 (no result: E-sel inducer, RAD54 inh, PglD DTNB)
COc1ccc(COCC23N=C4SCc5ccccc5CN4[C@H](c4ccccc4O2)[C@H]3COC(=O)c2ccccc2)cc1	none (no result: E-sel inducer, Ecoli rRNA inh, XiGFP reactiv)
COc1cccc(S(=O)(=O)Nc2ccc3c(c2)[C@@H]2C[C@H](CC(=O)NCC(F)(F)F)O[C@H](CO)[C@@H]2O3)c1	none
Oc1cccc(Oc2ncc(C(F)(F)F)cc2Cl)c1	E-sel inducer 132 (no result: RAD54 inh, PglD DTNB)
O=C(c1ccc(Cl)cc1)N1CCN(c2ccnc3cc(Cl)ccc23)CC1	Ecoli rRNA inh -29.4 (no result: E-sel inducer, RAD54 inh, PglD DTNB)
COc1ccc(S(=O)(=O)N(C)C[C@H]2Oc3c(NC(=O)CCCCCC(=O)Nc4ccccc4N)cccc3C(=O)N([C@@H](C)CO)C[C@@H]2C)cc1	none (no result: RAD54 inh, PglD DTNB, RAD52 anneal inh)
Cc1ccc(S(=O)(=O)Nc2ccc3c(c2)C(=O)N([C@H](C)CO)C[C@H](C)[C@H](CN(C)S(=O)(=O)c2ccc(Cl)cc2)O3)cc1	none (no result: RAD54 inh, PglD DTNB)
CN(C)C(=O)C[C@@H]1CC[C@@H]2[C@H](COC[C@@H](O)CN2CC2CCCC2)O1	none
c1ccc(Cn2ncc3c(Nc4ccccc4)ncnc32)cc1	Ecoli rRNA inh -27.0
C[C@@H]1CN([C@H](C)CO)C(=O)c2cc(NS(=O)(=O)c3cn(C)cn3)ccc2O[C@H]1CN(C)C(=O)Nc1ccc2c(c1)OCO2	E-sel inducer 255.3
COc1cccc(-c2ccc([C@H]3[C@H](CO)N4C(=O)CN(C(=O)NC(C)C)C[C@@H]34)cc2)c1	none (no result: RAD54 inh, PglD DTNB)
Nc1ccc2cc3[nH]c4cc(N)ccc4c3nc2c1	XiGFP reactiv 63 (no result: RAD54 inh, PglD DTNB)
NS(=O)(=O)c1ccc(NC(=O)CCC(=O)N2CCOCC2)cc1	E-sel inducer 34.2
COc1ccc(N=Nc2c(C)n[nH]c2C)cc1	none
C/C(=C\c1ccco1)C1C(C#N)=C(N)Oc2n[nH]c(-c3ccccc3)c21 (stereo unspecified)	none (no result: E-sel inducer, Ecoli rRNA inh, XiGFP reactiv, RAD52 anneal inh)
COc1ccc(CC(=O)OCC(=O)c2ccc[nH]2)cc1	none (no result: E-sel inducer)
O=C(Cc1ccccc1)N1O[C@H]2C=C[C@@H]1C2	none (no result: RAD54 inh, PglD DTNB)
Cc1c(Cc2ccccc2)c(=O)oc2cc(OCC(=O)NC(Cc3ccc(Cl)cc3)C(=O)O)ccc12 (stereo unspecified)	Ecoli rRNA inh -26.8 (no result: E-sel inducer, XiGFP reactiv)
CN(CC(=O)Nc1ccccc1C(F)(F)F)Cc1c(O)ccc2ccccc12	Ecoli rRNA inh -27
c1ccc(CNc2ncnc3c2cnn3-c2ccccc2)cc1	none (no result: E-sel inducer, Ecoli rRNA inh, XiGFP reactiv, RAD52 anneal inh)
O=S(=O)(Nc1cccc(Oc2cnccn2)c1)c1ccc(F)cc1	E-sel inducer 40
Cc1noc(C)c1NC(=O)N1C[C@H](O)COC[C@@H]2O[C@H](CC(=O)N[C@@H]3CCN(Cc4ccccc4)C3)CC[C@H]21	none (no result: E-sel inducer, RAD54 inh, PglD DTNB, RAD52 anneal inh)
C[C@@H](NC(=O)C[C@@H]1CC[C@H]2[C@@H](COC[C@H](O)CN2C(=O)Nc2cccc(F)c2)O1)c1ccccc1	none
Cc1ccc(Cn2nnc3c(=O)n(CC(=O)N4CCN(c5ccccc5)CC4)cnc32)cc1	Ecoli rRNA inh -25.0 (no result: E-sel inducer, XiGFP reactiv)
COc1ccc(N2CCN(Cc3nc(-c4ccccc4)no3)CC2)cc1	Ecoli rRNA inh -19 (no result: RAD54 inh, PglD DTNB)
